In ChEMBL document CHEMBL1143614, “Structure-activity relationships of the unique and potent agouti-related protein (AGRP)-melanocortin chimeric Tyr-c[beta-Asp-His-DPhe-Arg-Trp-Asn-Ala-Phe-Dpr]-Tyr-NH2 peptide template” (J Med Chem, 2005):
Where a SMILES comes first, the peptide text is derived from it. Bridges are numbered along the chain shown (N, C = ends).

Legend:
[1] = target: Melanocortin receptor 4 (Mus musculus) (UniProt P56450); test: Partial agonist activity towards mouse Melanocortin-4 receptor; format: functional
Melanocortin receptor 4 (Mus musculus), sequence (P56450 whole entry): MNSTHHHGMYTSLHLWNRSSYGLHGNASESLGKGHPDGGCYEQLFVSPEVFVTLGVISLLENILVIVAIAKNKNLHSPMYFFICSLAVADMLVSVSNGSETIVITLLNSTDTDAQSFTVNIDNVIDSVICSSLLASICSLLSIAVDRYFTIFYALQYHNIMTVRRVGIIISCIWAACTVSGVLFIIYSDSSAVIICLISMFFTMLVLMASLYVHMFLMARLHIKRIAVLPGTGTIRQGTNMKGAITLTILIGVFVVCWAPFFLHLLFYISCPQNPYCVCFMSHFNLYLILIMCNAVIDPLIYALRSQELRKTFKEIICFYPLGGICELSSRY
Summary of the method: (§1)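 HEK-293 cells stably expressing mouse melanocortin receptors (G418-selected) were transiently transfected with a CRE/β-galactosidase reporter. 48 h after transfection, cells were stimulated for 6 h with peptide (10^-4 to 10^-12 M) or forskolin (10^-4 M) in DMEM with 0.1 mg/mL BSA and 0.1 mM IBMX. Lysates were incubated with ONPG at 37° and read at OD405. Signals were normalized to relative protein (OD595) and to forskolin response. EC50 came from nonlinear least-squares fits of duplicate experiments in quadruplet or more.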

[2] = target: Melanocortin receptor 3 (Mus musculus) (UniProt P33033); test: Antagonist activity for mouse Melanocortin-3 receptor; format: functional
Melanocortin receptor 3 (Mus musculus), sequence (P33033 whole entry): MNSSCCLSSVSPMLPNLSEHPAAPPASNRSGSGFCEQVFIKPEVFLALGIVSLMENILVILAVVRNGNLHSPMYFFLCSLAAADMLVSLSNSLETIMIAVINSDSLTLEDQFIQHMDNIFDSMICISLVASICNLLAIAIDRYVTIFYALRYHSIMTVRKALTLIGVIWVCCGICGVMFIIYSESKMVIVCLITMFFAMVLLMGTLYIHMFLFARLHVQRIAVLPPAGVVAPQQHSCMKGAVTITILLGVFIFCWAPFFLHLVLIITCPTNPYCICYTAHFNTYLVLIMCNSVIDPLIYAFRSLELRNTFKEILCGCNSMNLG

[3] = target: Melanocortin receptor 3 (Mus musculus) (UniProt P33033); test: Agonist activity for mouse Melanocortin-3 receptor; format: functional; summary of the method: as §1
[4] = target: Melanocortin receptor 3 (Mus musculus) (UniProt P33033); test: Relative percent of stimulatory activity for mouse Melanocortin-3 receptor at 100 uM; summary of the method: as §1
[5] = target: Melanocortin receptor 4 (Mus musculus) (UniProt P56450)
[6] = target: Melanocortin receptor 4 (Mus musculus) (UniProt P56450); test: Partial agonist concentration for mouse Melanocortin-4 receptor; format: functional
[7] = target: Melanocortin receptor 3 (Mus musculus) (UniProt P33033); test: Partial agonist activity towards mouse Melanocortin-3 receptor; format: functional; summary of the method: as §1

`C[C@@H]1NC(=O)[C@H](CC(N)=O)NC(=O)[C@H](Cc2c[nH]c3ccccc23)NC(=O)[C@H](CCCN=C(N)N)NC(=O)[C@@H](Cc2ccc(I)cc2)NC(=O)[C@H](Cc2c[nH]cn2)NC(=O)[C@@H](NC(=O)[C@@H](N)Cc2ccc(O)cc2)CC(=O)N([C@@H](Cc2ccc(O)cc2)C(N)=O)[C@@](C)(C(=O)O)NC(=O)C(Cc2ccccc2)NC1=O` (stereo in doubt) gave a pA2 [1] of 9.4 and a pA2 [2] of 8.8.

`C[C@@H]1NC(=O)[C@H](CC(N)=O)NC(=O)[C@H](Cc2c[nH]c3ccccc23)NC(=O)[C@H](CCCN=C(N)N)NC(=O)[C@@H](Cc2ccccc2)NC(=O)C2(CCc3ccccc3C2)NC(=O)[C@@H](NC(=O)[C@@H](N)Cc2ccc(O)cc2)CC(=O)N([C@@H](Cc2ccc(O)cc2)C(N)=O)[C@@](C)(C(=O)O)NC(=O)[C@H](Cc2ccccc2)NC1=O` (mixture of isomers) was tested, and the pA2 [3] was 6.4 and the SA [4] was 40%.

Compound `C[C@@H]1NC(=O)[C@H](CC(N)=O)NC(=O)[C@H](Cc2ccccc2)NC(=O)[C@H](Cc2ccccc2)NC(=O)[C@H](CCCN=C(N)N)NC(=O)[C@@H](NC(=O)[C@@H](N)Cc2ccc(O)cc2)CSSC[C@@H](C(=O)N[C@@H](Cc2ccc(O)cc2)C(N)=O)NC(=O)[C@H](Cc2ccccc2)NC1=O` (H-YCRFFNAFCY-NH2; disulfide 2-9) has a pA2 [5] of 6.8.

`C[C@@H]1NC(=O)[C@H](CC(N)=O)NC(=O)[C@H](Cc2c[nH]c3ccccc23)NC(=O)[C@H](CCCN=C(N)N)NC(=O)[C@@H](Cc2ccc3ccccc3c2)NC(=O)[C@H](Cc2c[nH]cn2)NC(=O)[C@@H](NC(=O)[C@@H](N)Cc2ccc(O)cc2)CC(=O)N([C@@H](Cc2ccc(O)cc2)C(N)=O)[C@@](C)(C(=O)O)NC(=O)[C@H](Cc2ccccc2)NC1=O` was tested, and the pA2 [2] was 8.2 and the pA2 [6] was 9.1.

`C[C@@H]1NC(=O)[C@H](CC(N)=O)NC(=O)[C@H](Cc2c[nH]c3ccccc23)NC(=O)[C@H](CCCN=C(N)N)NC(=O)[C@@H](Cc2ccccc2)NC(=O)[C@H](Cc2ccccc2)NC(=O)[C@@H](NC(=O)[C@@H](N)Cc2ccc(O)cc2)CC(=O)N([C@@H](Cc2ccc(O)cc2)C(N)=O)[C@@](C)(C(=O)O)NC(=O)[C@H](Cc2ccccc2)NC1=O` was tested, and the pA2 [7] was 7.2.
